Screening results deposited in PubChem BioAssay by several laboratories.
Only some compounds are listed: those with a hit (about 2% of all), similar ones and a draw of the others.
CSN deneddyl inh = CSN deneddylation inhibition | Q92905 | Purified CSN, SCF-Nedd8-OG deneddylation, fluorescence polarization | inhibition, % at 12.5 µM | 360,000 compounds, 0.38% hits | AID 651999;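 active = pattern-corrected inhibition above about 35%, with an unprinted fluorescence ratio check between 0.5 and 1.5, limit read from the data, passing the limit was not always enough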;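 note: 0% = enzyme with substrate and 100% = substrate without enzyme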
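Assay system: purified human Csn5 enzyme expressed in HEK293T cells; measure: % inhibition; also added: SCFSkp2-Nedd8OG substrate at 10 nM final; technique: fluorescence polarization; times: reaction 90 min, room temperature; medium: Tris buffer pH 7.5, NaCl, DTT, Tween-20, trehalose, ovalbumin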
SENP1 FRET inh = SENP1 (human) catalytic domain inhibition. Q9P0U3. recombinant SENP1 catalytic domain, CyPet-SUMO1-YPet FRET cleavage. inhibition, % at 10 µM. 360,000 compounds, 0.21% hits. AID 624204;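 active = inhibition at least 30% at 10 µM, raw YFP signal under a set limit, fluorescence ratio 0.5 to 1.5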;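 note: 0% = enzyme with DMSO and 100% = no enzyme wells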
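Material: hSENP1 catalytic domain, recombinant; medium: Tris pH 8 with BME, BSA, NP40 and catalase; compound: single concentration of 10 µM compound, 0.5% DMSO final; technique: FRET read of cyan and yellow fluorescence; timing: 50 min enzyme reaction, room temperature, light-protected; reagent: SFCypet-SUMO1-SFYpet substrate at 25 nM; control set: no-enzyme low, enzyme-DMSO high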
TPT1 inh = inhibitors of Candida albicans tRNA 2'-phosphotransferase TPT1. 300,000 compounds, 0.81% hits. recombinant caTPT1, FP RNA substrate dephosphorylation. inhibition, % at 5 µM;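 active = inhibition above the mean of all tested compounds plus 3 SD, set per screening campaign, cut at about 24% in these data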;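 note: plate controls were DMSO alone for no effect and ferristatin control at 100 nM for full effect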
Rpn11 inh = blocks the human proteasome subunit Rpn11. O00487. human 26S proteasome, Ub4-pepOG fluorescence polarization; 20S core pre-blocked with epoxomicin. inhibition, % at 20 µM. AID 588493. 360,000 compounds, 0.59% hits;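 active = inhibition at 20 µM, scaled to each plate's controls, above about 33%, limit read from the data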
HNF4A DNA FP = change in binding of human HNF4 alpha to DNA | P41235 | HNF4a-FITC DNA binding, fluorescence polarization, 1 h | activity change, % at 10 µM | 360,000 compounds, 0.3% hits | AID 1224865; in the data active = activity change above about 30%, passing the limit was not always enough
ATG4B inhibitor = ATG4B (human) cysteine protease inhibition; inhibition, % at 8.33 µM; AID 504462; ATG4B cleavage of LC3-PLA2, NBD-HPC fluorescence, 1 h; Q9Y4P1; 340,000 compounds, 0.51% hits; in the data active = inhibition above about 40%
Target sequence (Q9Y4P1 whole entry, looked up): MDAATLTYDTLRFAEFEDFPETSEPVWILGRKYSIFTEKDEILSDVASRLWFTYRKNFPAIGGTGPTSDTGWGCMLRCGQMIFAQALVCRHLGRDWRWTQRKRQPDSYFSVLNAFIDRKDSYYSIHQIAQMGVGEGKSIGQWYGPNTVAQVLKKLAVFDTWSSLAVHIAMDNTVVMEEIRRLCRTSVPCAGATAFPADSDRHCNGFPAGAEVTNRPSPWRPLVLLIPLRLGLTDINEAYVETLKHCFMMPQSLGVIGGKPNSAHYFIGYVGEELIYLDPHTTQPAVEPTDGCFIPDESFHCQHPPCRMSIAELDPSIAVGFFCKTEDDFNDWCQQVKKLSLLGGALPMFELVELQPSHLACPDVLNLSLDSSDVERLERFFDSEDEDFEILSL
* marks the source's active call; other numbers are inactive results; / = not tested or not shown.

SMILES	CSN deneddyl inh	SENP1 FRET inh	TPT1 inh	Rpn11 inh	HNF4A DNA FP	ATG4B inhibitor
O=C(CCC(=O)Nc1ccc(Cl)cc1Cl)N/N=C/c1ccc([N+](=O)[O-])o1	7.3	-59.9	-5.5	-6.0	-2.7	-13.8
Cc1cc(=O)c2ccccc2n1CC(=O)NCc1ccccc1	-2.2	1.1	-7.7	5.8	30.4*	0.2
COc1cccc(CSc2nc3ccccc3[nH]2)c1	0.0	2.4	-0.7	2.9	32.5*	-2.9
CCN(CC)c1ccc(C(=O)NNC(=O)C2CCN(c3ncnc4sc(C)c(C)c34)CC2)cc1	8.3	-14.2	/	7.7	-2.4	/
CC(C)Cn1c(N)c(C(=O)CSc2nc3ccccc3n2C)c(=O)n(C)c1=O	-3.6	-109.2	-0.4	24.5	47.8*	0.8
O=C(C1CCN(S(=O)(=O)Cc2ccccc2)CC1)N1CCN(c2ncccn2)CC1	101.0*	1.0	-3.4	-5.9	0.7	-6.2
O=C(CN1CCCN(S(=O)(=O)c2ccc(F)cc2)CC1)Nc1c(Cl)cccc1Cl	109.2*	2.3	-1.7	-5.2	1.7	-4.7
O=Cc1ccccc1OCCOc1ccccc1C=O	1.4	0.8	-1.4	0.5	2.3	71.0*
CC1CCCN(S(=O)(=O)c2ccc3c(c2)OCCO3)C1 (stereo not given)	5.3	1.0	/	-0.1	0.0	/
Cc1ccc(/C=C2\SC(N3CCCC3)=NC2=O)cc1	/	/	-0.9	/	/	/
CC(C)(C)N1C(=O)Cc2c1nc(N)c1c(N)nc(N3CCCCC3CO)c(C#N)c21 (stereo not given)	53.3*	-54.9	2.1	12.1	5.5	24.9
C=C1C(=O)OC2C=C(CO)C3OC3C3OC3(C)CC(OC(=O)/C(=C/C)COC(C)=O)C12 (stereo not given)	-1.8	1.3	/	0.1	-0.4	0.9
COc1ccc(S(=O)(=O)Nc2ccc3c(c2)C(=O)N([C@H](C)CO)C[C@H](C)[C@@H](CN(C)S(C)(=O)=O)O3)cc1	-5.0	0.4	/	-3.3	2.0	-2.9
c1ccc(CC[C@@H]2CC[C@@H](CCc3ccccc3)N2)cc1	42.9*	2.6	/	1.3	7.1	3.0
O=C1/C(=C/c2cccc([N+](=O)[O-])c2)Oc2cc(O)ccc21	0.8	10.6	21.8	11.2	2.5	2.3
O=C(NC1CCCCC1)C(c1ccccc1F)n1c(=O)c(-c2ccco2)nc2ccccc21 (stereo not given)	19.6	-37.8	/	/	34.4*	/
CCOC(=O)c1cc2c(=O)n3ccccc3nc2n(Cc2ccc(Cl)cc2)c1=N	42.2*	-34.8	/	/	17.5	-0.5
Cc1ccc(C(=O)OCC(=O)N2CCNC2=O)c(C)c1	0.8	1.9	/	-8.0	-2.8	7.8
O=S(CC(O)c1ccccc1)c1ccccc1 (stereo not given)	3.9	-0.7	/	-4.8	2.0	/
Cc1ccc(-n2cnc3c(=O)[nH]cnc32)cc1	2.8	0.7	/	1.3	0.8	-6.7
Cc1ccc(N(C(=O)c2snc(C(N)=O)c2N)C(CC(C)C)C(=O)NC2CCCC2)cc1 (stereo not given)	110.5*	-11.5	-2.3	10.2	-2.5	13.9
O=C(NCc1ccccc1)C(c1cc2ccccc2o1)n1c(=O)c(-c2ccco2)nc2ccccc21 (stereo not given)	28.4	-55.5	/	/	36.6*	/
CN(C)c1ccnc(Oc2ccc(Cl)cc2)c1C#N	-3.3	-1.0	-2.8	-2.7	3.5	13.8
CN(C)c1ccc(C(=N)Cc2ccc3ccccc3n2)cc1	44.2*	-30.3	/	34.9	25.6	/
Cc1ccc(Nc2nc3ccccc3s2)cc1	-8.5	1.6	-0.9	10.9	-3.1	1.7
Cc1cccc(-n2nc3c(c2NC(=O)c2ccco2)CS(=O)C3)c1C (stereo not given)	1.4	1.5	0.1	2.7	0.6	-5.5
CC(=NNC(=O)c1ccncc1)c1ccccc1O	1.9	-5.2	/	9.6	-3.0	1.5
